The results in this text go back to PubChem BioAssay AID588817 (The Scripps Research Institute Molecular Screening Center, 2011).

Calls of active or inactive are those of the source.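 Rule for the calls: active = compounds cutting probe labeling of the enzyme in cells by at least 50% at 0.1 µM; inactive = under 50% inhibition at that dose.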

By inhibition is commonly meant the change of the read-out against control, counted positive when it falls.

The assay addresses Platelet-activating factor acetylhydrolase (Mus musculus) (UniProt Q60963). Description: pPAFAH inhibition in transfected cells, late-stage follow-up, cell-based, gel-based competitive ABPP, fluorescence (AID 588817). As to conditions: HEK293T overexpressing mouse pPAFAH, 4 h; at 10 µM (top of the series). A digest of the protocol: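 Test system: mouse pPAFAH-transfected 293T cells / Buffer or medium: serum-free medium during compound treatment / Doses: four-point series of 10, 1, 0.1, 0.01 µM final / Times: 4 h compound treatment, 30 min probe labelling, 37 °C / Measured by: gel fluorescence band intensity after SDS-PAGE / Controls: DMSO high control, blank-gel background low control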

Chain of Platelet-activating factor acetylhydrolase (Mus musculus) (Q60963 whole entry, looked up): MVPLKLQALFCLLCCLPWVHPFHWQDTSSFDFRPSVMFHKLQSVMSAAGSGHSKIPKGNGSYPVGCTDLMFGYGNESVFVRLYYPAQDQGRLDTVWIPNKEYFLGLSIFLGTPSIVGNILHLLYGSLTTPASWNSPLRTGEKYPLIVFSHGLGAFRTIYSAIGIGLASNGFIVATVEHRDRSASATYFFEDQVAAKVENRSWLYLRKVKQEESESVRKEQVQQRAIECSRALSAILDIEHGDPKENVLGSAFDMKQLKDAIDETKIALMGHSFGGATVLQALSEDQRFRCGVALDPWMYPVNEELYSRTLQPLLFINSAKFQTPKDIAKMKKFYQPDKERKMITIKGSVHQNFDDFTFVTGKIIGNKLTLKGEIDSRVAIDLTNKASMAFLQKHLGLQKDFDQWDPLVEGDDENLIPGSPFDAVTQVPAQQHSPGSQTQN

On to `Cc1cc(N2CCN(C(=O)Oc3ccc(-c4ccccc4)cn3)CC2)c2ccccc2n1`, for which the inhibition is 100% (active).
